“And” between values parts separate entries of the source, which are not always exact repeats. Identical values can stand only once. The source made the active and inactive calls. No cut-off for these calls is given here.
Assays:
Nucleic Acid [1] = test: Binding affinity to F-c-kit1-T G-quadruplex DNA assessed as change in melting temperature at 1 uM by FRET assay (reference value: 54 degC); assay type: nucleic-acid assay
Method in brief: (§1)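 FRET melting of dual FAM/TAMRA-labelled oligonucleotide (0.2 μM), pre-annealed in K+ buffer (90 °C 5 min, slow cooling, 4 °C overnight), in 10 mM Tris-HCl pH 7.4, 60 mM KCl with ligand at 1 μM. Equilibrated 25 °C 5 min, then heated 1 °C/min to 95 °C; excitation 492 nm, emission 516 nm. ΔTm = Tm(DNA+ligand) − Tm(DNA).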

Nucleic Acid [2] = test: Binding affinity to F-c-kit2-T G-quadruplex DNA assessed as change in melting temperature at 1 uM by FRET assay (reference value: 75 degC); assay type: nucleic-acid assay; method in brief: as §1
Nucleic Acid [3] = test: Binding affinity to F22T G-quadruplex DNA assessed as decrease in melting temperature at 1 uM by FRET assay in presence of duplex DNA competitor ds26; assay type: nucleic-acid assay
Method in brief: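 Competitive FRET melting: 0.2 μM F22T premixed with excess duplex ds26 (3 μM or 10 μM), ligand at 1 μM, in 10 mM Tris-HCl pH 7.4, 60 mM KCl. Heated 1 °C/min from 25 °C to 95 °C; ex 492/em 516 nm; ΔTm determined.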

Nucleic Acid [4] = test: Binding affinity to single-strand Pu27 oligonucleotide assessed as formation of G-quadruplex complex after 3 mins by PCR stop assay; assay type: nucleic-acid assay
Method in brief: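 PCR stop assay: Pu27 with complementary Pu27rev (10 pmol each), 0.16 mM dNTP, 2.5 U Taq polymerase and ligand in 1× PCR buffer. Cycling 94 °C 3 min, then 35 cycles of 94 °C/58 °C/72 °C, 30 s each. Double-stranded product detected by electrophoresis; IC50 is the concentration inhibiting amplification by 50%.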

[5] = test system: human telomeric G-quadruplex DNA F21T (human); test: Binding affinity to F21T G-quadruplex DNA assessed as change in melting temperature at 1 uM by FRET assay (reference value: 60 degC)
Nucleic Acid [6] = test: Binding affinity to F10T hairpin duplex DNA assessed as change in melting temperature at 1 uM by FRET assay (reference value: 64 degC)
[7] = test system: c-myc G-quadruplex DNA F22T (human); test: Binding affinity to human F22T G-quadruplex DNA assessed as change in melting temperature at 1 uM by FRET assay (reference value: 78 degC)
Nucleic Acid [8] = test: Binding affinity to F22T G-quadruplex DNA assessed as decrease in melting temperature at 1 uM by FRET assay in presence of G-quadruplex DNA competitor HTG21; assay type: nucleic-acid assay
Method in brief: (§2)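 Competitive FRET melting: 0.2 μM F22T with ligand at 1 μM, without or with 3 μM or 10 μM unlabelled G-quadruplex competitor (c-kit1, c-kit2 or HTG21), in 10 mM Tris-HCl pH 7.4, 60 mM KCl. Heated 1 °C/min from 25 °C to 95 °C; ex 492/em 516 nm; ΔTm determined.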

Nucleic Acid [9] = test: Binding affinity to F22T G-quadruplex DNA assessed as change in melting temperature at 1 uM by FRET assay in presence of G-quadruplex DNA competitor c-kit1; assay type: nucleic-acid assay; method in brief: as §2
Nucleic Acid [10] = test: Binding affinity to F22T G-quadruplex DNA assessed as change in melting temperature at 1 uM by FRET assay in presence of G-quadruplex DNA competitor c-kit2; assay type: nucleic-acid assay; method in brief: as §2
Nucleic Acid [11] = test: Binding affinity to Pu27 G-quadruplex DNA assessed as change in melting temperature by isothermal titration calorimetry; assay type: nucleic-acid assay
Method in brief: (§3)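 ITC at 25 °C: preannealed G-quadruplex (5 μM) in cell, ligand (400 μM) in syringe, both in 10 mM Tris-HCl pH 7.4, 150 mM KCl, degassed. Thirty 10 μL injections at 4 min intervals. Heats of ligand dilution into buffer subtracted before fitting the integrated thermograms for K, ΔH, ΔS.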

Nucleic Acid [12] = test: Binding affinity to c-kit1 G-quadruplex DNA assessed as change in melting temperature by isothermal titration calorimetry; assay type: nucleic-acid assay; method in brief: as §3
Nucleic Acid [13] = test: Binding affinity to c-kit2 G-quadruplex DNA assessed as change in melting temperature by isothermal titration calorimetry; assay type: nucleic-acid assay; method in brief: as §3
Nucleic Acid [14] = test: Binding affinity to HTG21 G-quadruplex DNA assessed as change in melting temperature by isothermal titration calorimetry; assay type: nucleic-acid assay; method in brief: as §3
Nucleic Acid [15] = test: Selectivity ratio, K for F22T G-quadruplex DNA to K for c-kit1 G-quadruplex DNA; assay type: nucleic-acid assay
Nucleic Acid [16] = test: Selectivity ratio, K for F22T G-quadruplex DNA to K for c-kit2 G-quadruplex DNA; assay type: nucleic-acid assay
Nucleic Acid [17] = test: Selectivity ratio, K for F22T G-quadruplex DNA to K for human F21T G-quadruplex DNA; assay type: nucleic-acid assay

ΔTm (Nucleic Acid [1]) | ΔTm (Nucleic Acid [2]) | Activity (Nucleic Acid [3]) | IC50 (Nucleic Acid [4]) | ΔTm [5] | ΔTm (Nucleic Acid [6]) | ΔTm [7] | Activity (Nucleic Acid [8]) | Activity (Nucleic Acid [9]) | Activity (Nucleic Acid [10]) | K (Nucleic Acid [11]) | K (Nucleic Acid [12]) | K (Nucleic Acid [13]) | K (Nucleic Acid [14]) | Selectivity ratio (Nucleic Acid [15]) | Selectivity ratio (Nucleic Acid [16]) | Selectivity ratio (Nucleic Acid [17]) | Structure (SMILES)
1 °C | 0 °C | inactive | > 20 µM | 0 °C | 0 °C | 2 °C |  |  |  |  |  |  |  |  |  |  | O=C1/C(=C/c2ccc3ncccc3c2)CC/C1=C\c1ccc2ncccc2c1
17 °C | 12 °C | inactive | 1.1 µM | 10 °C | 0 °C | 9 °C |  |  |  |  |  |  |  |  |  |  | C[n+]1cccc2cc(/C=C3/CCC/C(=C/c4ccc5c(ccc[n+]5C)c4)C3=O)ccc21
1 °C | 0 °C | inactive | > 20 µM | 0 °C | 0 °C | 2 °C |  |  |  |  |  |  |  |  |  |  | O=C1/C(=C\c2ccc3ncccc3c2)CCC/C1=C/c1ccc2ncccc2c1
29 °C | 20 °C | inactive | 0.9 µM | 23 °C | 1 °C | 17 °C | Active | 40% | 40% | 8.05 ×10⁶ /M and 4.42 ×10⁴ /M | 3.08 ×10⁵ /M | 1.27 ×10⁵ /M | 3.61 ×10⁴ /M | 25 | 25 | 200 | C[n+]1cccc2cc(/C=C3\CC/C(=C\c4ccc5c(ccc[n+]5C)c4)C3=O)ccc21
10 °C | 5 °C | inactive | > 20 µM | 3 °C | 0 °C | 2 °C |  |  |  |  |  |  |  |  |  |  | O=C(/C=C/c1ccc2ncccc2c1)/C=C/c1ccc2ncccc2c1
24 °C | 17 °C | inactive | 0.7 µM | 17 °C | 0 °C | 13 °C |  |  |  |  |  |  |  |  |  |  | C[n+]1cccc2cc(/C=C/C(=O)/C=C/c3ccc4c(ccc[n+]4C)c3)ccc21
14 °C | 6 °C | inactive | 12.6 µM | 7 °C | 0 °C | 7 °C |  |  |  |  |  |  |  |  |  |  | C[n+]1cccc2cc(/C=C3\C[N+](C)(C)C/C(=C\c4ccc5c(ccc[n+]5C)c4)C3=O)ccc21
1 °C | 1 °C | inactive | > 20 µM | 4 °C | 0 °C | 1 °C |  |  |  |  |  |  |  |  |  |  | CN1C/C(=C\c2ccc3ncccc3c2)C(=O)/C(=C/c2ccc3ncccc3c2)C1

Reference: ChEMBL document CHEMBL1287726, “Bisaryldiketene derivatives: A new class of selective ligands for c-myc G-quadruplex DNA” (Bioorg Med Chem, 2010)
